Assay results published in ChEMBL document CHEMBL4376814, “Novel cyclin-dependent kinase 9 (CDK9) inhibitor with suppression of cancer stemness activity against non-small-cell lung cancer” (Eur J Med Chem, 2019).
Calls of active or inactive are those of the source. No cut-off for these calls is given here.

Key:
[1] = tested on: Mast/stem cell growth factor receptor Kit (Homo sapiens), P10721 [D816H]; experiment: Inhibition of recombinant human cKit (544 to end residues) D816H mutant at 1 uM using GGMEDIYFEFMGGKKK as substrate measured after 40 mins in presence of [gamma33P]ATP by scintillation counting method relative to control
Procedure, shortened: (§1)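 Single-point inhibition at 1 µM was measured in the Eurofins KinaseProfiler panel. Values are the mean of two independent experiments.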

[2] = tested on: Mast/stem cell growth factor receptor Kit (Homo sapiens), P10721 [V654A]; experiment: Inhibition of recombinant human cKit (544 to end residues) V654A mutant at 1 uM using GGMEDIYFEFMGGKKK as substrate measured after 40 mins in presence of [gamma33P]ATP by scintillation counting method relative to control; procedure, shortened: as §1
SiHa = experiment: Antiproliferative activity against human SiHa cells assessed as inhibition of cell viability at 10 uM after 72 hrs by CCK-8 assay relative to control; assay type: functional
Procedure, shortened: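 Single-concentration viability screen using CCK-8. Cells were seeded at 3000/well and treated for 72 h. A450 read after 1-4 h with reagent. Percent inhibition calculated against untreated control and blank wells as (Ac−As)/(Ac−Ab)×100%.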

[3] = tested on: CDK18/Cyclin Y (Homo sapiens), Q07002+Q8ND76 [T166M]; experiment: Inhibition of recombinant full length human cyclinY/CDK18 T166M mutant at 1 uM using YRRAAVPPSPSLS as substrate measured after 40 mins in presence of [gamma33P]ATP by scintillation counting method relative to control; assay type: protein-complex assay; procedure, shortened: as §1
[4] = molecular target: Phosphatidylinositol 3-kinase C2 domain-containing subunit gamma (Homo sapiens) (UniProt O75747); experiment: Inhibition of recombinant human PI3KC2gamma (468 to 1203 residues) at 1 uM using phosphatidylinositol as substrate measured after 40 mins by HTRF assay relative to control
NCI-H1299 [5] = experiment: Induction of apoptosis in human H1299 cells assessed as late apoptotic cells at 0.5 uM after 48 hrs by AnnexinV-FITC/PI staining-based flow cytometric analysis (reference value: 1.77%); assay type: functional
[6] = molecular target: Receptor tyrosine-protein kinase erbB-4 (Homo sapiens) (UniProt Q15303); experiment: Inhibition of recombinant human ErbB4 (706 to 991 residues) at 1 uM using poly(Glu, Tyr) 4:1 as substrate measured after 40 mins in presence of [gamma33P]ATP by scintillation counting method relative to control
[7] = molecular target: Ribosomal protein S6 kinase alpha-3 (Homo sapiens) (UniProt P51812); experiment: Inhibition of recombinant full-length human Rsk3 at 1 uM using KKKNRTLSVA as substrate measured after 40 mins in presence of [gamma33P]ATP by scintillation counting method relative to control; procedure, shortened: as §1
[8] = molecular target: Protein-tyrosine kinase 2-beta (Homo sapiens) (UniProt Q14289); experiment: Inhibition of recombinant full-length human Pyk2 at 1 uM using poly(Glu, Tyr) 4:1 as substrate measured after 40 mins in presence of [gamma33P]ATP by scintillation counting method relative to control
[9] = molecular target: MAP/microtubule affinity-regulating kinase 4 (Homo sapiens) (UniProt Q96L34); experiment: Inhibition of full-length recombinant human MARK4 at 1 uM using KKKVSRSGLYRSPSMPENLNRPR as substrate measured after 40 mins in presence of [gamma33P]ATP by scintillation counting method relative to control
Procedure, shortened: (§2)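 Percent inhibition of kinase activity at a single compound concentration, measured by the outsourced Eurofins KinaseProfiler panel. Values are the mean of two independent experiments.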

[10] = molecular target: Interleukin-1 receptor-associated kinase 1 (Homo sapiens) (UniProt P51617); conditions: 1 uM
NCI-H1299 [11] = experiment: Induction of apoptosis in human H1299 cells assessed as activation of caspase 3 at 0.25 to 1 uM after 24 hrs by Western blot analysis; assay type: functional, cell-based
Procedure, shortened: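 A549 or H1299 cells exposed to the indicated concentrations for 24 h. Protein extracts then immunoblotted for apoptosis-pathway proteins (Bcl2, Bim, cleaved caspase 3).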

[12] = molecular target: Bone morphogenetic protein receptor type-1B (Homo sapiens) (UniProt O00238); experiment: Inhibition of recombinant human ALK6 (148 to end residues) at 1 uM using casein as substrate measured after 40 mins in presence of [gamma33P]ATP by scintillation counting method relative to control
PC-9 = experiment: Antiproliferative activity against human PC9 cells assessed as inhibition of cell viability after 72 hrs by CCK-8 assay; assay type: functional, cell-based; conditions: PC-9, 72 h
Procedure, shortened: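 Cells kept at 37 °C, 5% CO2 in DMEM or RPMI-1640 with 10% FBS and 1% penicillin/streptomycin, then seeded at 3000 cells/well (adherent) or 10,000 cells/well (suspension). Exposed to a range of concentrations for 72 h. CCK-8 added for 1-4 h before reading A450. […] Three independent experiments.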

Mus musculus = species: Mus musculus; experiment: Inhibition of recombinant full-length mouse LYN N425D mutant at 1 uM using poly(Glu, Tyr) 4:1 as substrate measured after 40 mins in presence of [gamma33P]ATP by scintillation counting method relative to control
[13] = molecular target: Mast/stem cell growth factor receptor Kit (Homo sapiens) (UniProt P10721); experiment: Inhibition of recombinant human cKit (544 to end residues) at 1 uM using Poly(Glu,Tyr) 4:1 as substrate measured after 40 mins in presence of [gamma33P]ATP by scintillation counting method relative to control; procedure, shortened: as §1
NCI-H1299 [14] = experiment: Induction of cell cycle arrest in human H1299 cells assessed as accumulation of cells at G0/G1 phase at 1 uM after 24 hrs by propidium iodide/RNase staining based flow cytometric analysis; assay type: functional
Procedure, shortened: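 A549 and H1299 plated at 5×10^5 cells/mL in 6-well plates, treated after adherence for 24 h. Washed with PBS, fixed overnight in ice-cold 75% ethanol, stained with propidium iodide plus RNase A for 30 min at 37 °C, analysed by flow cytometry for phase distribution. Means ± SD, three independent experiments.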

[15] = molecular target: MAPK/MAK/MRK overlapping kinase (Homo sapiens) (UniProt Q9UQ07); experiment: Inhibition of recombinant human MOK (1 to 343 residues) at 1 uM using RSRSRSRSRSRSRSR as substrate measured after 40 mins in presence of [gamma33P]ATP by scintillation counting method relative to control
[16] = molecular target: Serine/threonine-protein kinase 25 (Homo sapiens) (UniProt O00506); experiment: Inhibition of human STK25 (1 to 308 residues) at 1 uM using RLGRDKYKTLRQIRQ as substrate measured after 40 mins in presence of [gamma33P]ATP by scintillation counting method relative to control; procedure, shortened: as §2
[17] = molecular target: Mitogen-activated protein kinase kinase kinase kinase 2 (Homo sapiens) (UniProt Q12851); experiment: Inhibition of recombinant human GCK (1 to 473 residues) at 1 uM using myelin basic protein as substrate measured after 40 mins in presence of [gamma33P]ATP by scintillation counting method relative to control
[18] = molecular target: Serine/threonine-protein kinase NLK (Homo sapiens) (UniProt Q9UBE8); experiment: Inhibition of recombinant human NLK (121 to end residues) at 1 uM using myelin basic protein as substrate measured after 40 mins in presence of [gamma33P]ATP by scintillation counting method relative to control

Sequence of MAPK/MAK/MRK overlapping kinase (Homo sapiens) (Q9UQ07 whole entry, the tested form may be a part): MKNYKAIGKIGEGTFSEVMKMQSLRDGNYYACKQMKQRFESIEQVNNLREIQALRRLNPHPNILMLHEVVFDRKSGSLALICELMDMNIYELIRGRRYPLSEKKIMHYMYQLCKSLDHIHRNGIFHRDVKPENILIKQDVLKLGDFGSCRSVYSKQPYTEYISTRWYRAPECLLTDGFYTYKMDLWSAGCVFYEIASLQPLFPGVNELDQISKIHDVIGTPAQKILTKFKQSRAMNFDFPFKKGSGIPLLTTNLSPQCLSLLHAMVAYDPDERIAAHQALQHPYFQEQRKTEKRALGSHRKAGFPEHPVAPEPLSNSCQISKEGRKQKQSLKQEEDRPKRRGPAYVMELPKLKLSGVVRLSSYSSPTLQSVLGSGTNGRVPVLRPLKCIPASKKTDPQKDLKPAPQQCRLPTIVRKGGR
Sequence of Interleukin-1 receptor-associated kinase 1 (Homo sapiens) (P51617 whole entry, looked up): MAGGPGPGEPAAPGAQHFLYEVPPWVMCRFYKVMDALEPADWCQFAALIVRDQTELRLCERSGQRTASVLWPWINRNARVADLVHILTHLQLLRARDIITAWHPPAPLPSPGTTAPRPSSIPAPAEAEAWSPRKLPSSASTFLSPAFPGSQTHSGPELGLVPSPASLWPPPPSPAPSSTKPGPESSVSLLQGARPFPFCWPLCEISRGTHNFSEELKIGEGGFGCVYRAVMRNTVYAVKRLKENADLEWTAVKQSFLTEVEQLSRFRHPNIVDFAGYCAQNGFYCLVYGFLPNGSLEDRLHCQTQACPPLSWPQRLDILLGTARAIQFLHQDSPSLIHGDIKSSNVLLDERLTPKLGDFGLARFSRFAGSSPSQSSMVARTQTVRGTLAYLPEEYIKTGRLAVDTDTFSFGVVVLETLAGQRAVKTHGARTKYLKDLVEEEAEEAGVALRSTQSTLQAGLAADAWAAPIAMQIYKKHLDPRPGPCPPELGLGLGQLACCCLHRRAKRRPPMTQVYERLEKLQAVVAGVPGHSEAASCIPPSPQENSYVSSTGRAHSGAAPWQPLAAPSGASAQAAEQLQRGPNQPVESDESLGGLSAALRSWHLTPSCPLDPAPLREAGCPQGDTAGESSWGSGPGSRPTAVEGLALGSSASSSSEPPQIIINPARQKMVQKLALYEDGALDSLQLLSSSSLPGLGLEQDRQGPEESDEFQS
Sequence of Protein-tyrosine kinase 2-beta (Homo sapiens) (Q14289 whole entry, looked up): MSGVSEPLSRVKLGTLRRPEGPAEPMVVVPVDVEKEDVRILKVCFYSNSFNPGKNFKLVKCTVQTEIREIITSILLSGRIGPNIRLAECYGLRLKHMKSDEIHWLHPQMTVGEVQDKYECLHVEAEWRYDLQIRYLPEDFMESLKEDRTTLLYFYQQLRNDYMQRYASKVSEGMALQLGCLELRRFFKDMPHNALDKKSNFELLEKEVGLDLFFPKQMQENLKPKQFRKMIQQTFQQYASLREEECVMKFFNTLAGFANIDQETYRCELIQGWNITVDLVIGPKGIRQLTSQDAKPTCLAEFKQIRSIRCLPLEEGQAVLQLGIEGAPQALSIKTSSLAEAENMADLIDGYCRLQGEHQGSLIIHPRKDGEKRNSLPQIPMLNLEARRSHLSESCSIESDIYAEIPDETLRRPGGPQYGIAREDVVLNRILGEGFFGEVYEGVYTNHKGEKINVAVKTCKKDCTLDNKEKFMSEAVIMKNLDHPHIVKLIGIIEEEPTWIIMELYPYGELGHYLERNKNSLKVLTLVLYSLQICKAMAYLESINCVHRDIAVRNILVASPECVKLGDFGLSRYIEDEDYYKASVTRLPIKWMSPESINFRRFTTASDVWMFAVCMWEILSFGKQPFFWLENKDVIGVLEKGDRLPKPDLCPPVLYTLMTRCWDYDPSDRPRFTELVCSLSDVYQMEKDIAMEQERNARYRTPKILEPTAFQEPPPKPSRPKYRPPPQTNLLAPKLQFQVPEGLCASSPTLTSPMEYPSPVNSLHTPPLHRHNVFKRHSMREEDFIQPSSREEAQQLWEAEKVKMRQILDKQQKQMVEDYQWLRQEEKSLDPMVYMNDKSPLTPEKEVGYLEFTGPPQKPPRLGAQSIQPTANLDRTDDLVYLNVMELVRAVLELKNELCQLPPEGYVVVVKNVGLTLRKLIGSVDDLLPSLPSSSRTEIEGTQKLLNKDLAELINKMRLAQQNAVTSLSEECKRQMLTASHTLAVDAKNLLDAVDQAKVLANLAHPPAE
Sequence of Mitogen-activated protein kinase kinase kinase kinase 2 (Homo sapiens) (Q12851 whole entry, the tested form may be a part): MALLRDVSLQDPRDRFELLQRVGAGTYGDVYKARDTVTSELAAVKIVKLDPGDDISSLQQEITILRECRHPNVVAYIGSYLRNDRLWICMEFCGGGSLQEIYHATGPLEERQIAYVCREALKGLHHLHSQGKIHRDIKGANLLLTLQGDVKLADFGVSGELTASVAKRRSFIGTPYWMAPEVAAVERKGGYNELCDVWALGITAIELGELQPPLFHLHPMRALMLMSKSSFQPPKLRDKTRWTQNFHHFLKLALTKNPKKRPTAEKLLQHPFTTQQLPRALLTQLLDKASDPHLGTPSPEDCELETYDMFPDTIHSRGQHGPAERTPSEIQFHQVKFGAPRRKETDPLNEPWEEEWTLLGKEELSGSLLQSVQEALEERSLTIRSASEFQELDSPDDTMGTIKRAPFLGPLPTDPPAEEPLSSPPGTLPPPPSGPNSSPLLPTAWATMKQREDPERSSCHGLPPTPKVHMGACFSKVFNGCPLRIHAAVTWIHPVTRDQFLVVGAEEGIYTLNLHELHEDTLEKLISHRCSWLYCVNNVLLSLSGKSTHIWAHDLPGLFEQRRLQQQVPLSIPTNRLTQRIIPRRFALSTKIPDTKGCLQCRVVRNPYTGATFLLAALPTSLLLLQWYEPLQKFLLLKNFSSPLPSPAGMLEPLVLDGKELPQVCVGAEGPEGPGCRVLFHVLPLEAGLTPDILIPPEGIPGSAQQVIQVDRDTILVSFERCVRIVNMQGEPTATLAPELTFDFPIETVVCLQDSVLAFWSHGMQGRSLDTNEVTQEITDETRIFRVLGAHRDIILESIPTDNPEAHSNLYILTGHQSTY
Sequence of Mast/stem cell growth factor receptor Kit (Homo sapiens), P10721 [D816H] (P10721 whole entry D816H): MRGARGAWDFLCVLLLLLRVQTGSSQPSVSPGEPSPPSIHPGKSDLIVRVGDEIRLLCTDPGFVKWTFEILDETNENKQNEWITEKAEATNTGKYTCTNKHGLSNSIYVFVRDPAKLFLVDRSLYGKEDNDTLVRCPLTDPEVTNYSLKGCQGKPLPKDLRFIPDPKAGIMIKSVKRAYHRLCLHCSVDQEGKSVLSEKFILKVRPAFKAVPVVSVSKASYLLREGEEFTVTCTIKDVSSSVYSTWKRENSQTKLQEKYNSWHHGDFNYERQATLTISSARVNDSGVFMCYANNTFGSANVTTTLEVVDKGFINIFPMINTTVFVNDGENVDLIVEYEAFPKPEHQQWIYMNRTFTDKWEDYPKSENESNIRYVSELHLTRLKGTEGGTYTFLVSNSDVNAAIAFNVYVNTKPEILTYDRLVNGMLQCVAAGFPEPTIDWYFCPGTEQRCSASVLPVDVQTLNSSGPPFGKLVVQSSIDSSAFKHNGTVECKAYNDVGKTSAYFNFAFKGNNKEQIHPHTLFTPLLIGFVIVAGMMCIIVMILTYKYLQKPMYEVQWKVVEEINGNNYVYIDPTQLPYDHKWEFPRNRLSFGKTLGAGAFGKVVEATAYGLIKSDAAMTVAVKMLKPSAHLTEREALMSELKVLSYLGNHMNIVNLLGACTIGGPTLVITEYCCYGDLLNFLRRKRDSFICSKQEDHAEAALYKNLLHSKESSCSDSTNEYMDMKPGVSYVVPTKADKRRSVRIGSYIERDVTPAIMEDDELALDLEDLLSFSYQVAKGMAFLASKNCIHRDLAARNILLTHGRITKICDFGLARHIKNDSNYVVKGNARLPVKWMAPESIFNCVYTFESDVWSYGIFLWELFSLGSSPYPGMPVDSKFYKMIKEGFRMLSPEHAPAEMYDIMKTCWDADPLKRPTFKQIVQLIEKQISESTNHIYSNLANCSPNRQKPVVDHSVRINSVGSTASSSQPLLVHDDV
Sequence of Mast/stem cell growth factor receptor Kit (Homo sapiens), P10721 [V654A] (P10721 whole entry V654A): as the sequence (P10721 whole entry D816H) above, with V654A, H816D counted along it

**Q.** How did the inhibition [1] turn out when CN(C)C(=O)c1cc2cnc(Nc3ccc(NC(=O)CCCCCCCN=C=S)cc3)nc2n1C1CCCC1 was run?
**A.** The inhibition was 59%.

**Q.** What about the inhibition [2] of the same compound?
**A.** Its inhibition is 11%.

**Q.** And the inhibition at 10 µM (SiHa)?
**A.** The inhibition at 10 µM was 97%.

**Q.** And the inhibition [3]?
**A.** Its inhibition is 11%.

**Q.** What about the inhibition [4] of the same compound?
**A.** Its inhibition is 3%.

**Q.** What about the Activity (NCI-H1299 [5]) of the same compound?
**A.** Its Activity is 3.64%.

**Q.** And the inhibition [6]?
**A.** The inhibition was 24%.

**Q.** What about the inhibition [7] of the same compound?
**A.** The inhibition was 12%.

**Q.** What about the inhibition [8] of the same compound?
**A.** The inhibition was 46%.

**Q.** And the inhibition [9]?
**A.** The inhibition was 77%.

**Q.** What about the inhibition [10] of the same compound?
**A.** Its inhibition is 98%.

**Q.** And the Activity (NCI-H1299 [11])?
**A.** The Activity was “Active”.

**Q.** And the inhibition [12]?
**A.** The inhibition was -1%.

**Q.** What about the IC50 (PC-9) of the same compound?
**A.** The IC50 was 947 nM.

**Q.** And the inhibition (Mus musculus)?
**A.** Its inhibition is 36%.

**Q.** And the inhibition [13]?
**A.** Its inhibition is 26%.

**Q.** What about the Activity (NCI-H1299 [14]) of the same compound?
**A.** The Activity was “inactive”.

**Q.** And the inhibition [15]?
**A.** The inhibition was 21%.

**Q.** And the inhibition [16]?
**A.** The inhibition was -2%.

**Q.** And the inhibition [17]?
**A.** Its inhibition is 81%.

**Q.** What about the inhibition [18] of the same compound?
**A.** The inhibition was 13%.
